Key:
[1] = Inhibition of [3H]leucine uptake into CHO cells; format: functional, cell-based, Cricetulus griseus
Method in brief: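 CHO-K1 monolayers (90-100% confluent) were washed twice for 20 min at 37 °C in Na+-free choline buffer. Cells were then exposed for 2 min at room temperature to 2 µCi/mL L-[3H]leucine with test compound, 10 mM to 300 nM in half-log steps, in duplicate. Controls were no drug and 10 mM L-leucine. Uptake was stopped with cold buffer washes and counted by scintillation. IC50 from nonlinear least-squares regression.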

[2] = Equilibrium dissociation constant for Voltage-gated calcium channel alpha2-delta subunit as inhibition of [3H]gabapentin binding to pig brain membranes; parameters: species or system Sus scrofa, Membrane
Method in brief: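 Pig cortical membranes (10-20 µg protein/well) with wheat germ agglutinin SPA beads and 30 nM [3H]gabapentin in 10 mM HEPES/10 mM MgSO4, pH 7.4, incubated overnight (15-24 h) at room temperature, then scintillation counted. Mean ± SEM, N = 4.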

Rattus norvegicus [3] = experiment: Plasma levels 2 hours after peroral dosing of 30 mg/kg in rats was determined; format: functional, organism-based; parameters: dose 30 mg/kg
Method in brief: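 Sprague-Dawley rats were given a single 30 mg/kg oral dose. Plasma was sampled 2 h after dosing, with brain levels taken at the same time point, and drug concentration is reported in ng/mL.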

[4] = tested on: System L amino acid transporter (Cricetulus griseus); experiment: Inhibition of [3H]leucine uptake by L-amino acid transporter system in Chinese hamster ovary cells
Rattus norvegicus [5] = experiment: Ratio of brain level and plasma level 2 hours after peroral dosing of 30 mg/kg in rats was determined; format: functional, organism-based; parameters: dose 30 mg/kg
Method in brief: (§1)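 Sprague-Dawley rats were dosed orally at 30 mg/kg and sampled at 2 h. Brain and plasma levels were measured in ng/mL, and B/P is the brain-to-plasma ratio.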

Rattus norvegicus [6] = experiment: Brain levels 2 hours after peroral dosing of 30 mg/kg in rats was determined; format: functional; settings: route oral; method in brief: as §1

NCC1(C(=O)O)CC1
IC50 ([1]; Cricetulus griseus, CHO, 2 min): > 8300 µM | Ki [2]: > 10 µM

CC(C)C[C@H](CN)CC(=O)O [PREGABALIN]
Plasma level (Rattus norvegicus [3]): 19400 ng/mL | IC50 [4]: 158 µM

CC(C)CC1CC1(CN)C(=O)O (stereo in doubt)
IC50 ([1]; cho): > 8300 µM | Ki [2]: 0.037 µM

CC(C)C1CC1(CN)C(=O)O (stereo unspecified)
IC50 ([1]; Cricetulus griseus, CHO, 2 min): > 8300 µM | Ki [2]: 0.34 µM

CCC(CC)C1CC1(CN)C(=O)O (stereo in doubt)
IC50 ([1]; cho): > 2490 µM | Ki [2]: 0.63 µM

CCCC1(CCC)CC1(CN)C(=O)O (stereo unspecified)
IC50 ([1]; Cricetulus griseus, CHO, 2 min): > 2490 µM | Ki [2]: 0.2 µM

CC(C)CC1CC1(CN)C(=O)O (stereo in doubt; 36)
IC50 ([1]; cho): > 2490 µM | Ki [2]: 0.33 µM

NCC1(C(=O)O)CC12CCCC2 (stereo unspecified)
IC50 ([1]; Cricetulus griseus, CHO, 2 min): > 8300 µM | Ki [2]: 0.023 µM

NCC1(C(=O)O)CC12CCC2 (stereo unspecified)
IC50 ([1]; Cricetulus griseus, CHO, 2 min): > 2490 µM | Ki [2]: 0.2 µM

NCC1(C(=O)O)CC12CCCCC2 (stereo unspecified)
B/P (Rattus norvegicus [5]): 0.054 | Plasma level (Rattus norvegicus [3]): 7070 ng/mL | IC50 [4]: > 2490 µM | IC50 ([1]; Cricetulus griseus, CHO, 2 min): > 2490 µM | Ki [2]: 0.013 µM | Brain level (Rattus norvegicus [6]): 385 ng/mL

CCC(CC)C1CC1(CN)C(=O)O (stereo in doubt; 12)
IC50 ([1]; cho): > 8300 µM | Ki [2]: 0.56 µM

— ChEMBL document CHEMBL1144353 (J Med Chem, 2005)
